Source: ChEMBL document CHEMBL4725283, “Selective Peptidomimetic Inhibitors of NTMT1/2: Rational Design, Synthesis, Characterization, and Crystallographic Studies” (J Med Chem, 2020)
Active and inactive are the calls of the source. The rule behind the calls is not given here. Where a SMILES comes first, the peptide text is derived from it. [ ]: non-standard residue; d: D form. The star is where a group is joined. ξ: configuration not given here. ξαMeP = CC1(C(=O)O)CCCN1; X1 = O=C(Cc1ccc(O)cc1)*; PhAc = O=C(Cc1ccccc1)*; Bz = O=C(c1ccccc1)*

Tests used:
[1] = molecular target: T1, N-terminal Xaa-Pro-Lys N-methyltransferase 1 (Homo sapiens, UniProt Q9BV86); assay: (§1) Inhibition of recombinant human full-length His6-tagged NTMT1 (1 to 222 residues) expressed in Escherichia coli BL21-CodonPlus(DE3)-RIL competent cells pre-incubated for 10 mins in presence of SAM and SAHH before RCC1-6 addition and measured after 15 mins by fluorescence based SAHH-coupled assay
T1 sequence (Q9BV86 whole entry): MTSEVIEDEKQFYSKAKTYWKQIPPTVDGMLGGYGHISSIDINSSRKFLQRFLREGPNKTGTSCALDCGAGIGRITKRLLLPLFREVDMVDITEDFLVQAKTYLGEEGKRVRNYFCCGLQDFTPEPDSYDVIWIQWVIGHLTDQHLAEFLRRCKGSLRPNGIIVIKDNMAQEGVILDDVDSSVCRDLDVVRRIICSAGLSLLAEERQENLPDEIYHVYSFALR
How it was run: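 Pre-incubated 10 min at 37 °C, then started with RCC1-6 (10 µL of 50 µM stock in 100 µL). Line 11 screened at 30 µM; line 12 used 0–100 µM three-fold series, four-parameter fit. Triplicate.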

[2] = molecular target: T2, N-terminal Xaa-Pro-Lys N-methyltransferase 1 (Homo sapiens) (UniProt Q9BV86); assay: Substrate activity at recombinant human full-length His6-tagged NTMT1 (1 to 222 residues) expressed in Escherichia coli BL21-CodonPlus(DE3)-RIL competent cells by MALDI-MS analysis
T2 sequence (whole entry): T1 sequence (Q9BV86 whole entry)

[3] = molecular target: T1, N-terminal Xaa-Pro-Lys N-methyltransferase 1; assay: Binding affinity to recombinant human full-length His6-tagged NTMT1 (1 to 222 residues) by ITC assay
How it was run: (§2)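 ITC at 25 °C. Purified protein (NTMT1 for line 1, NTMT2 for line 2) in 20 mM Tris-HCl pH 7.5, 150 mM NaCl, 0.5 mM TCEP at 30–50 µM final. Compound at 0.5–1 mM in the same buffer, titrated in as 26 injections of 10 µl, 180 s apart, reference power 15 µcal/sec.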

[4] = molecular target: N-terminal Xaa-Pro-Lys N-methyltransferase 2 (Homo sapiens, UniProt Q5VVY1); assay: Binding affinity to recombinant human full-length His6-tagged NTMT2 by ITC assay; how it was run: as §2
[5] = Drug penetration in human HCT116 cells at 1 uM by MALDI-MS analysis; type: ADME, cell-based; conditions: hct-116, 1 µM
How it was run: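 HCT116 cells in McCoy's 5A with 10% FBS and 1% antibiotic-antimycotic, seeded at 0.1 × 10^6 cells/mL in 24-well plates and incubated overnight at 37 °C, 5% CO2. Compound added and incubation continued for the specified time; TAT peptide run as control. Cells washed three times with PBS, freeze-lysed twice in liquid nitrogen, and lysate analysed by MALDI (DHB matrix) for intracellular compound.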

[6] = molecular target: T2, N-terminal Xaa-Pro-Lys N-methyltransferase 1 (Homo sapiens); assay: Inhibition of NTMT1 in human HCT116 cells assessed as decrease in me3-SPK level at 100 uM incubated for 72 hrs by Western blot analysis; type: cell-based
How it was run: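 HCT116 cells seeded at 20,000 cells/well and treated 3 days with compound or PBS. Lysed in RIPA for 30 min on ice; equal protein (BCA) run on 12.5% SDS-PAGE and transferred to PVDF. Blotted with anti-me3-SPK (1:5000) overnight at 4 °C, with Lamin B1, SET and RCC1 antibodies, then HRP anti-rabbit.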

[7] = molecular target: T2, N-terminal Xaa-Pro-Lys N-methyltransferase 1 (Homo sapiens); assay: as §1, with “cells at 30 uM” for “cells”, “assay relative to control” for “assay”; conditions: time 25.0 min
How it was run: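 Pre-incubated 10 min at 37 °C, then started with RCC1-6 (10 µL of 50 µM stock in 100 µL). Read Ex 370/Em 500 nm for 15 min at 37 °C. Line 11 screened at 30 µM; line 12 used 0–100 µM three-fold series, four-parameter fit. Triplicate.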

Sequence of N-terminal Xaa-Pro-Lys N-methyltransferase 2 (Q5VVY1 whole entry): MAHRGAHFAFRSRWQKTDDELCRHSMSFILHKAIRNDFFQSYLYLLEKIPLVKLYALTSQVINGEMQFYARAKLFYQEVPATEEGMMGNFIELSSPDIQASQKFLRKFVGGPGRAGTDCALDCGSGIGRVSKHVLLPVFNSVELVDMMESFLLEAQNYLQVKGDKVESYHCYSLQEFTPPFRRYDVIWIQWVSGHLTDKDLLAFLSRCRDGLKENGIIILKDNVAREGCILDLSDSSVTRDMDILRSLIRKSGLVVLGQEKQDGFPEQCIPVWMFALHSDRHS

SMILES | IC50 [1] [µM] | Activity [2] | also measured
N=C(N)NCCC[C@H](NC(=O)[C@H](CCCCN)NC(=O)[C@@H]1CCCN1C(=O)c1ccccc1)C(N)=O (Bz-Pro-Lys-Arg-NH2) | > 100 | inactive | –
N=C(N)NCCC[C@H](NC(=O)[C@H](CCCCN)NC(=O)[C@@H]1CCCN1C(=O)Cc1ccc(CO)cc1)C(N)=O | – | inactive | –
N=C(N)NCCC[C@H](NC(=O)[C@H](CCCNC(=N)N)NC(=O)[C@H](CCCNC(=N)N)NC(=O)[C@H](CCC(N)=O)NC(=O)[C@H](CCCNC(=N)N)NC(=O)[C@H](CCCNC(=N)N)NC(=O)[C@H](CCCCN)NC(=O)[C@H](CCCCN)NC(=O)[C@H](CCCNC(=N)N)NC(=O)CNC(=O)[C@H](CCCNC(=N)N)NC(=O)[C@H](CCCCN)NC(=O)[C@@H]1CCCN1C(=O)Cc1ccc(O)cc1)C(N)=O | – | – | Kd [3]: 0.6 µM; Kd [4]: 3.4 µM; Drug uptake [5]: Active
N=C(N)NCCC[C@H](NC(=O)[C@H](CCCCN)NC(=O)c1cccc(NC(=O)Cc2ccc(O)cc2)c1)C(N)=O | > 100 | inactive | –
N=C(N)NCCC[C@H](NC(=O)[C@H](CCCNC(=N)N)NC(=O)[C@H](CCCNC(=N)N)NC(=O)[C@H](CCCNC(=N)N)NC(=O)[C@H](CCCNC(=N)N)NC(=O)[C@H](CCCNC(=N)N)NC(=O)[C@H](CCCCN)NC(=O)[C@@H]1CCCN1C(=O)Cc1ccc(O)cc1)C(N)=O (X1-PKRRRRRR-NH2) | – | – | Kd [3]: 0.3 µM; Kd [4]: 1 µM; Drug uptake [5]: Active; inhibition [6]: Active
N=C(N)NCCC[C@H](NC(=O)[C@H](CCCCN)NC(=O)c1ccccc1NC(=O)Cc1ccc(O)cc1)C(N)=O | > 100 | inactive | –
N=C(N)NCCC[C@H](NC(=O)[C@H](CCCCN)NC(=O)[C@@H]1CCCN1C(=O)C1CCCC1)C(N)=O | > 100 | inactive | –
N=C(N)NCCC[C@H](NC(=O)[C@H](CCCCN)NC(=O)[C@@H]1CCCN1C(=O)c1ccco1)C(N)=O | > 100 | inactive | –
COc1ccc(CC(=O)N2CCC[C@H]2C(=O)N[C@@H](CCCCN)C(=O)N[C@@H](CCCNC(=N)N)C(N)=O)cc1 | > 100 | inactive | –
N=C(N)NCCC[C@H](NC(=O)[C@H](CCCCN)NC(=O)[C@@H]1CCCN1CCc1ccc(O)cc1)C(N)=O | > 100 | inactive | –
CC1(C(=O)N[C@@H](CCCCN)C(=O)N[C@@H](CCCNC(=N)N)C(N)=O)CCCN1C(=O)Cc1ccccc1 (stereo partly drawn) (PhAc-[ξαMeP]-Lys-Arg-NH2) | > 100 | inactive | –
N=C(N)NCCC[C@H](NC(=O)[C@H](CCCCN)NC(=O)[C@@H]1CCCN1C(=O)C1CCCCC1)C(N)=O | > 100 | inactive | –

The remaining compounds from weak to strong by IC50 [1], led by results:

IC50 [1] [µM] | Activity [2] | SMILES | also measured
32.9 | inactive | N=C(N)NCCC[C@H](NC(=O)C[C@@H](CCCN)NC(=O)[C@@H]1CCCN1C(=O)Cc1ccc(O)cc1)C(N)=O | –
16 | inactive | NCCCC[C@H](NC(=O)[C@@H]1CCCN1C(=O)Cc1ccc(O)cc1)C(N)=O | –
13 | inactive | NCCCC[C@H](NC(=O)[C@@H]1CCCN1C(=O)Cc1ccc(O)cc1)C(=O)NCC(N)=O | –
12 | inactive | N=C(N)NCCC[C@H](NC(=O)[C@H](CCCCN)NC(=O)[C@@H]1CCCN1C(=O)CCc1ccc(N)cc1)C(N)=O | –
6.85 | inactive | N=C(N)NCCC[C@H](NC(=O)[C@H](CCCCN)NC(=O)[C@@H]1CCCN1C(=O)Cc1ccccc1)C(N)=O (PhAc-Pro-Lys-Arg-NH2) | inhibition [7]: > 50%
6.4 | inactive | N=C(N)NCC[C@H](CC(N)=O)NC(=O)[C@H](CCCCN)NC(=O)[C@@H]1CCCN1C(=O)Cc1ccc(O)cc1 | –
4.8 | inactive | C[C@@H](O)[C@H](NC(=O)[C@H](CCCCN)NC(=O)[C@@H]1CCCN1C(=O)Cc1ccc(O)cc1)C(N)=O | –
4.8 | inactive | C[C@H](NC(=O)[C@H](CCCCN)NC(=O)[C@@H]1CCCN1C(=O)Cc1ccc(O)cc1)C(N)=O | –
4.5 | inactive | N=C(N)NCCC[C@H](NC(=O)[C@H](CCCCN)NC(=O)[C@@H]1CCCN1C(=O)CCc1ccc(O)cc1)C(N)=O | –
4.3 | inactive | N=C(N)NCCC[C@H](NC(=O)[C@H](CCCCN)NC(=O)[C@@H]1CCCN1C(=O)Cc1ccc(N)cc1)C(N)=O | –
4.2 | inactive | N=C(N)NCCC[C@@H](NC(=O)[C@H](CCCCN)NC(=O)[C@@H]1CCCN1C(=O)Cc1ccc(O)cc1)C(N)=O | –
1 | inactive | NCCCC[C@H](NC(=O)[C@H](CCCCN)NC(=O)[C@@H]1CCCN1C(=O)Cc1ccc(O)cc1)C(N)=O | –
